Laboratory results reported in paper PMC6754270 (Cell chemical biology, 2019).
“And” between values parts separate entries of the source, which are not always exact repeats. Equal values may be shown once. Read-outs that look alike come from different tables or passages of the source.

Tests used:
[1] = biological target: T1, spastin-WT (Drosophila melanogaster spastin, aa 209–758) (Drosophila melanogaster, UniProt Q8I0P1); assay: Steady-state ATPase activity, NADH-coupled assay, spastin-WT; format: biochemical
T1 sequence (Q8I0P1 209-758): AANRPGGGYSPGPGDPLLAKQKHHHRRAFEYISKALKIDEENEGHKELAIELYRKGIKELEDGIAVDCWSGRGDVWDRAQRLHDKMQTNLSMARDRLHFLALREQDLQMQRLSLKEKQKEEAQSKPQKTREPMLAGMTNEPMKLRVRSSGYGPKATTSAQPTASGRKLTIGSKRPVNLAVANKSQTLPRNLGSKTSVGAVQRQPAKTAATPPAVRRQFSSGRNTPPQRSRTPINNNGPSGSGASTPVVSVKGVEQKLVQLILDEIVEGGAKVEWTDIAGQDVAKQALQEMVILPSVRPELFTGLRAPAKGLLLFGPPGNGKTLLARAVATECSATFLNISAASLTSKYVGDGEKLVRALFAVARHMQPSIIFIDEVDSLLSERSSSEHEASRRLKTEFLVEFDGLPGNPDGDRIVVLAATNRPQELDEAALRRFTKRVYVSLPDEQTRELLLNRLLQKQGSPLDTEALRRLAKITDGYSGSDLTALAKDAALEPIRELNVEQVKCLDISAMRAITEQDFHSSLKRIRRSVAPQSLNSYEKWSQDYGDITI

[2] = biological target: spastin-Q488V (aa 209–758) (Drosophila melanogaster, UniProt Q8I0P1, Q488V); assay: Steady-state ATPase activity, NADH-coupled assay, spastin-Q488V; format: biochemical; conditions: for Change in inhibitor potency, Q488V (N-loop) vs wild-type: ATPase assay, compound 4: reduction in potency
Sequence of spastin-Q488V (aa 209–758) (Q8I0P1 209-758 Q488V): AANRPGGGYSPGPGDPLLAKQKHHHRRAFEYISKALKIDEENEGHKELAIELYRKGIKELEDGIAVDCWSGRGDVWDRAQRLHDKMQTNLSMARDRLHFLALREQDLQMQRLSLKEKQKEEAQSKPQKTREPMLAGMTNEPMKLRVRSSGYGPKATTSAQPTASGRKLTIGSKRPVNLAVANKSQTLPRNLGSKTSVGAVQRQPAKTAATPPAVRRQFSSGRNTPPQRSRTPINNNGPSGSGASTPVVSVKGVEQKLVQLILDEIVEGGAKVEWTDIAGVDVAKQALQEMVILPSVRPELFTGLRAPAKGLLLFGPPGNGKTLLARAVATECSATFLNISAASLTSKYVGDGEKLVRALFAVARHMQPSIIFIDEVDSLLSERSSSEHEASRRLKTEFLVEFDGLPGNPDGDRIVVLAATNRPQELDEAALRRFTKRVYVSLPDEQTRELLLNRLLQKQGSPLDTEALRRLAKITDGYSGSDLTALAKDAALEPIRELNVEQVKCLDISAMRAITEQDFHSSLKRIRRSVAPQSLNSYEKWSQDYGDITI

[3] = biological target: spastin-N527C (aa 209–758) (Drosophila melanogaster, UniProt Q8I0P1, N527C); assay: Steady-state ATPase activity, NADH-coupled assay, spastin-N527C; format: biochemical; conditions: for Change in inhibitor potency, N527C (P-loop) vs wild-type: ATPase assay, compound 4: reduction in potency
Sequence of spastin-N527C (aa 209–758) (Q8I0P1 209-758 N527C): as the sequence (Q8I0P1 209-758 Q488V) above, with V280Q, N319C counted along it

[4] = biological target: spastin-T692A (aa 209–758) (Drosophila melanogaster, UniProt Q8I0P1, T692A); assay: Steady-state ATPase activity, NADH-coupled assay, spastin-T692A; format: biochemical; conditions: for Change in inhibitor potency, T692A (sensor-II) vs wild-type: ATPase assay, compound 1: increase in potency
Sequence of spastin-T692A (aa 209–758) (Q8I0P1 209-758 T692A): as the sequence (Q8I0P1 209-758 Q488V) above, with V280Q, T484A counted along it

[5] = biological target: T2, spastin-AAA-WT (aa 445–758) (Drosophila melanogaster, UniProt Q8I0P1); assay: Differential scanning fluorimetry, spastin-AAA-WT; format: binding; conditions: 100 µM compound, vs DMSO, n=2
T2 sequence (Q8I0P1 445-758): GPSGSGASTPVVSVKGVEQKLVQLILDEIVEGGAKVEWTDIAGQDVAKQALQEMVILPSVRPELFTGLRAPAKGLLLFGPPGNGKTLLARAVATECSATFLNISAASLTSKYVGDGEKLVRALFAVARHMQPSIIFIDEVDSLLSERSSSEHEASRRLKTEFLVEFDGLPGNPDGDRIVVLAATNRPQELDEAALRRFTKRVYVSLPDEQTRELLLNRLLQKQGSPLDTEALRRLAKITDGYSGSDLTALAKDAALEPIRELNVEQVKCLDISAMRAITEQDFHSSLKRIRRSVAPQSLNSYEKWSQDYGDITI
Summary of the method: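 Drosophila spastin AAA domain (aa 445–758), expressed as a GST fusion in E. coli Rosetta, protease-cleaved and purified by anion exchange and gel filtration. Tm taken as minimum of first-derivative melt curve; n=2, range shown.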

[6] = biological target: spastin-AAA-N527C (aa 445–758) (Drosophila melanogaster, UniProt Q8I0P1, N527C); assay: Differential scanning fluorimetry, spastin-AAA-N527C; format: binding; conditions: 100 µM compound, vs DMSO, n=2
Sequence of spastin-AAA-N527C (aa 445–758) (Q8I0P1 445-758 N527C): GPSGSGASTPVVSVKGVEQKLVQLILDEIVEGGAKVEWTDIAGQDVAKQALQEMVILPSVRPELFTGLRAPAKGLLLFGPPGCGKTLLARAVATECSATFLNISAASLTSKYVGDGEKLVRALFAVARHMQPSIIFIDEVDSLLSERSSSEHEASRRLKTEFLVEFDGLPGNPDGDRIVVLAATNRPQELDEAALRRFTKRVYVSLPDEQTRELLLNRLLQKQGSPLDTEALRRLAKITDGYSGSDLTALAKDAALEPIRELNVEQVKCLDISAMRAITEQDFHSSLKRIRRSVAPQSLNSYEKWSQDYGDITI

[7] = biological target: spastin-AAA-Q488V (aa 445–758) (Drosophila melanogaster, UniProt Q8I0P1, Q488V); assay: Differential scanning fluorimetry, spastin-AAA-Q488V; format: binding; conditions: 100 µM compound, vs DMSO, n=2
Sequence of spastin-AAA-Q488V (aa 445–758) (Q8I0P1 445-758 Q488V): as the sequence (Q8I0P1 445-758 N527C) above, with Q44V, C83N counted along it

[8] = biological target: spastin-AAA-T692A (aa 445–758) (Drosophila melanogaster, UniProt Q8I0P1, T692A); assay: Differential scanning fluorimetry, spastin-AAA-T692A; format: binding; conditions: 100 µM compound, vs DMSO, n=2
Sequence of spastin-AAA-T692A (aa 445–758) (Q8I0P1 445-758 T692A): as the sequence (Q8I0P1 445-758 N527C) above, with C83N, T248A counted along it

katanin (Xl-katanin) [9] = biological target: T3, katanin (Xl-katanin) (Xenopus laevis, UniProt Q9PUL2); assay: Steady-state ATPase activity of katanin; format: biochemical, X. laevis; conditions: 2 µM compound, 0.5 mM MgATP, n=2
T3 sequence (Q9PUL2 whole entry): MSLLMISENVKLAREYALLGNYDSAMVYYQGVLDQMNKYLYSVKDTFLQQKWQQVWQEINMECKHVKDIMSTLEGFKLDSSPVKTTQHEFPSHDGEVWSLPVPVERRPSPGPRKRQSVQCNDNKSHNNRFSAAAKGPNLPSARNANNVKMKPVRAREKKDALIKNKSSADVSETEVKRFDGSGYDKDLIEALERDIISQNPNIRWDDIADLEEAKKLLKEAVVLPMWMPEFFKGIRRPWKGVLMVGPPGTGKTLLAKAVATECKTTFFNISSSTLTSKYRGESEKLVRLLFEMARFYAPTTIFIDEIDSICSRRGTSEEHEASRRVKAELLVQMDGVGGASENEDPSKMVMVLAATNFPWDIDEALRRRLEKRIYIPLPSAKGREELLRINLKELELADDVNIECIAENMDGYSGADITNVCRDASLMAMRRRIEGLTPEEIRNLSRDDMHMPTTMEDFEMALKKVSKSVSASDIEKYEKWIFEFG

[10] = biological target: T4, fidgetin-like 1 (Hs-FIGL1) (Homo sapiens, UniProt Q6PIW4); assay: Steady-state ATPase activity of fidgetin-like 1; format: biochemical, H. sapiens; conditions: 2 µM compound, 0.5 mM MgATP, n=2
T4 sequence (Q6PIW4 1-674): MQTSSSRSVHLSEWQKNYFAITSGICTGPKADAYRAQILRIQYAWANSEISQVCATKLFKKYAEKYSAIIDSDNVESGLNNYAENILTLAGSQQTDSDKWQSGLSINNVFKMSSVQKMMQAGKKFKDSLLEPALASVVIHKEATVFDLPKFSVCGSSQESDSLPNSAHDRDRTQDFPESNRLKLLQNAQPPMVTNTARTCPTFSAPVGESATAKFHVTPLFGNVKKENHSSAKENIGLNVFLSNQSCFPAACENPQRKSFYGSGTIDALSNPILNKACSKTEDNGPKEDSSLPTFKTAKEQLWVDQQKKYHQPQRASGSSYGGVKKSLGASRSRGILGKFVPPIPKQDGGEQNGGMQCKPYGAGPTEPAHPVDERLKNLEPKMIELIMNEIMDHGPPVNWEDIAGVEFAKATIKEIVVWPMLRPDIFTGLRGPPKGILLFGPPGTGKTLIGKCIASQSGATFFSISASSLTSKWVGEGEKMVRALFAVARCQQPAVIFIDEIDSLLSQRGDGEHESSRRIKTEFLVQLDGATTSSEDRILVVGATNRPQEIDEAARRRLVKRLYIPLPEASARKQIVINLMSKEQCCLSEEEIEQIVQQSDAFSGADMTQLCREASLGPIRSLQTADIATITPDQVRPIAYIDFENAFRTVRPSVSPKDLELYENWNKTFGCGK

VPS4B (Hs-VPS4B) = biological target: T5, VPS4B (Hs-VPS4B) (Homo sapiens, UniProt O75351); assay: Steady-state ATPase activity of VPS4B; format: biochemical, H. sapiens; conditions: 2 µM compound, 0.5 mM MgATP, n=2
T5 sequence (O75351 1-444): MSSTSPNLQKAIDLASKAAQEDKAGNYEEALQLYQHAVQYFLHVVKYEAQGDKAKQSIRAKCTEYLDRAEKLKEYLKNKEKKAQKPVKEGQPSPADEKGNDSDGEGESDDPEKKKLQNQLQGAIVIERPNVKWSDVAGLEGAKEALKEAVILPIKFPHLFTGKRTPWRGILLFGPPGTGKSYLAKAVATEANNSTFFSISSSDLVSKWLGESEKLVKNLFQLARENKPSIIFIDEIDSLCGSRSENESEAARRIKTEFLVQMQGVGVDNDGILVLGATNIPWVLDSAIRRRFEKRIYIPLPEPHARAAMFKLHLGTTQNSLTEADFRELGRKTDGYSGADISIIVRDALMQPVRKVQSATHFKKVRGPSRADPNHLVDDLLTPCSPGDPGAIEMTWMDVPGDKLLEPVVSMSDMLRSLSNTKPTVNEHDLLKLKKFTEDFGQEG

[11] = biological target: T1, spastin-WT (Drosophila melanogaster spastin, aa 209–758); conditions: ref Cupido et al., 2019; cited from earlier work
katanin (Xl-katanin) [12] = biological target: T3, katanin (Xl-katanin); conditions: ref Cupido et al., 2019; cited from earlier work
[13] = biological target: T4, fidgetin-like 1 (Hs-FIGL1); conditions: ref Cupido et al., 2019; cited from earlier work
human VCP/p97 T688A = conditions: sensor-II variability hot-spot mutation; ref Anderson et al., 2015; cited from earlier work

Row | Structure (SMILES) | IC50 [2] | Change in inhibitor potency, Q488V (N-loop) vs wild-type [2] | IC50 [3] | Change in inhibitor potency, N527C (P-loop) vs wild-type [3] | IC50 [4] | Change in inhibitor potency, T692A (sensor-II) vs wild-type [4] | Observed ∆Tm, spastin-AAA-WT [5] | Observed ∆Tm, spastin-AAA-N527C [6] | Observed ∆Tm, spastin-AAA-Q488V [7] | Observed ∆Tm, spastin-AAA-T692A [8] | other results
1 | CNC(=O)c1cccc(Nc2nc(N)n(C(=O)c3c(F)cccc3OC)n2)c1 [compound 4, 3-((5-amino-1-(2-fluoro-6-methoxybenzoyl)-1H-1,2,4-triazol-3-yl)amino)-N-methylbenzamide] | 2.6 ± 0.15 µM | ~ 11 fold | 1.11 ± 0.21 µM | ~ 4 fold | 0.22 ± 0.04 µM | did not change the potency | ~ 6.7 °C | ~ 4.5 °C | ~ 5.0 °C | ~ 7.2 °C | IC50 [1]: 0.23 ± 0.02 µM; Inhibition of steady-state ATPase activity of spastin ([1]; 2 µM compound, 0.5 mM MgATP, n=2): potently inhibits; Inhibition of steady-state ATPase activity of katanin (katanin (Xl-katanin) [9]): does not substantially inhibit; Inhibition of steady-state ATPase activity of fidgetin-like 1 [10]: does not substantially inhibit; Inhibition of steady-state ATPase activity of VPS4B (VPS4B (Hs-VPS4B)): does not substantially inhibit
2 | Nc1nc(Nc2ccc(S(N)(=O)=O)cc2)nn1C(=O)c1c(F)cccc1F [compound 1, 4-((5-amino-1-(2,6-difluorobenzoyl)-1H-1,2,4-triazol-3-yl)amino)benzenesulfonamide] | 8.9 ± 0.5 µM | less than 2 fold | 6 ± 1 µM | less than 2 fold | 0.9 ± 0.1 µM | ~ 7 fold | ~ 4.5 °C | ~ 4.3 °C | ~ 4.5 °C | ~ 6.2 °C | IC50 ([1]; IC50, inhibition of steady-state ATPase activity of spastin-WT, 0.5 mM MgATP, average ± s.d., n=3): 5.7 µM and 5.8 µM; Mechanism of inhibition ([1]; range of ATP concentrations, apparent K1/2 for ATP increased, kcat not altered): ATP competitive mechanism of inhibition; Effect on ATPase activity of spastin [11]: blocks the ATPase activity; Effect on ATPase activity of katanin (katanin (Xl-katanin) [12]): blocks the ATPase activity; Effect on ATPase activity of fidgetin-like 1 [13]: blocks the ATPase activity
3 | Cc1cc2c(C(N)=O)cccc2n1-c1nc2c(c(NCc3ccccc3)n1)COCC2 [CB-5083] | – | – | – | – | – | – | – | – | – | – | Change in compound potency, T688A vs wild-type VCP/p97 (human VCP/p97 T688A): > 60 fold
